Assay results taken from ChEMBL document CHEMBL4715736, “Identification of anticancer agents based on the thieno[2,3-b]pyridine and 1H-pyrazole molecular scaffolds” (2016).

Tests used:
Type in all cases: functional
[1] = system: HCT-116; assay: Growth inhibition of human HCT-116 cells assessed as cell growth at 0.1 uM incubated for 48 hrs by sulforhodamine B assay relative to control; conditions: read-out: Activity
[2] = system: SK-MEL-2; assay: Growth inhibition of human SK-MEL-2 cells assessed as cell growth at 0.1 uM incubated for 48 hrs by sulforhodamine B assay relative to control; conditions: read-out: Activity
[3] = system: T47D; assay: Growth inhibition of human T47D cells incubated for 48 hrs by sulforhodamine B assay; conditions: for CC50: read-out: LC50 (the source's name)
Procedure, shortened: (§1)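 NCI DTP 60-line human tumour panel. Dose-response curves were run only for ligands active in the initial 10 µM screen. GI50 (concentration giving 50% of maximal inhibition of proliferation) and TGI (concentration giving total growth inhibition) were derived from these curves.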

[4] = system: SN12C; assay: Growth inhibition of human SN12C cells assessed as cell growth at 100 uM incubated for 48 hrs by sulforhodamine B assay relative to control; conditions: read-out: Activity
[5] = system: CCRF-CEM; assay: Growth inhibition of human CCRF-CEM cells incubated for 48 hrs by sulforhodamine B assay
Procedure, shortened: (§2)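 NCI Developmental Therapeutics Program NCI60 panel. Compounds that were active in the 10 µM one-dose screen went on to dose–response testing. Growth at each concentration is expressed relative to untreated control (100%). GI50 (concentration giving 50% of maximal inhibition of proliferation) and TGI (concentration giving total growth inhibition) were derived from the curves.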

[6] = system: RPMI-8226; assay: Growth inhibition of human RPMI-8226 cells assessed as cell growth at 0.01 uM incubated for 48 hrs by sulforhodamine B assay relative to control; conditions: read-out: Activity
[7] = system: OVCAR-8; assay: Growth inhibition of human OVCAR-8 cells assessed as cell growth at 1 uM incubated for 48 hrs by sulforhodamine B assay relative to control; conditions: read-out: Activity
[8] = system: SF-539; assay: Growth inhibition of human SF-539 cells incubated for 48 hrs by sulforhodamine B assay; conditions: for CC50: read-out: LC50 (the source's name); procedure, shortened: as §1
[9] = system: CCRF-CEM; assay: Growth inhibition of human CCRF-CEM cells assessed as cell growth at 1 uM incubated for 48 hrs by sulforhodamine B assay relative to control; conditions: read-out: Activity; procedure, shortened: as §2
[10] = system: OVCAR-5; assay: Growth inhibition of human OVCAR-5 cells incubated for 48 hrs by sulforhodamine B assay; procedure, shortened: as §1
[11] = system: CAKI-1; assay: Growth inhibition of human CAKI-1 cells assessed as cell growth at 0.1 uM incubated for 48 hrs by sulforhodamine B assay relative to control; conditions: read-out: Activity; procedure, shortened: as §2
[12] = system: SK-MEL-28; assay: Growth inhibition of human SK-MEL-28 cells incubated for 48 hrs by sulforhodamine B assay; procedure, shortened: as §1
[13] = system: CCRF-CEM; assay: Growth inhibition of human CCRF-CEM cells assessed as cell growth at 100 uM incubated for 48 hrs by sulforhodamine B assay relative to control; conditions: read-out: Activity; procedure, shortened: as §2
[14] = system: MOLT-4; assay: Growth inhibition of human MOLT-4 cells assessed as cell growth at 0.01 uM incubated for 48 hrs by sulforhodamine B assay relative to control; conditions: read-out: Activity
[15] = system: SK-MEL-2; assay: Growth inhibition of human SK-MEL-2 cells incubated for 48 hrs by sulforhodamine B assay; procedure, shortened: as §1
[16] = system: HCT-116; assay: Growth inhibition of human HCT-116 cells assessed as cell growth at 0.01 uM incubated for 48 hrs by sulforhodamine B assay relative to control; conditions: read-out: Activity
[17] = system: MDA-MB-231; assay: Growth inhibition of human MDA-MB-231 cells assessed as cell growth at 0.01 uM incubated for 48 hrs by sulforhodamine B assay relative to control; conditions: read-out: Activity
[18] = system: U-251; assay: Growth inhibition of human U-251 cells assessed as cell growth at 0.1 uM incubated for 48 hrs by sulforhodamine B assay relative to control; conditions: read-out: Activity
[19] = system: UACC-257; assay: Growth inhibition of human UACC-257 cells assessed as cell growth at 100 uM incubated for 48 hrs by sulforhodamine B assay relative to control; conditions: read-out: Activity
[20] = system: ACHN; assay: Growth inhibition of human ACHN cells incubated for 48 hrs by sulforhodamine B assay; procedure, shortened: as §2
[21] = system: NCI-H322M; assay: Growth inhibition of human NCI-H322M cells assessed as cell growth at 100 uM incubated for 48 hrs by sulforhodamine B assay relative to control; conditions: read-out: Activity
[22] = system: SK-OV-3; assay: Growth inhibition of human SK-OV-3 cells assessed as cell growth at 0.01 uM incubated for 48 hrs by sulforhodamine B assay relative to control; conditions: read-out: Activity
[23] = system: KM12; assay: Growth inhibition of human KM12 cells assessed as cell growth at 100 uM incubated for 48 hrs by sulforhodamine B assay relative to control; conditions: read-out: Activity
[24] = system: SF-539; assay: Growth inhibition of human SF-539 cells assessed as cell growth at 0.01 uM incubated for 48 hrs by sulforhodamine B assay relative to control; conditions: read-out: Activity
[25] = system: UACC-257; assay: Growth inhibition of human UACC-257 cells assessed as cell growth at 0.1 uM incubated for 48 hrs by sulforhodamine B assay relative to control; conditions: read-out: Activity
[26] = system: ACHN; assay: Growth inhibition of human ACHN cells assessed as cell growth at 1 uM incubated for 48 hrs by sulforhodamine B assay relative to control; conditions: read-out: Activity
[27] = system: OVCAR-3; assay: Growth inhibition of human OVCAR-3 cells assessed as cell growth at 0.01 uM incubated for 48 hrs by sulforhodamine B assay relative to control; conditions: read-out: Activity
[28] = system: NCI-H226; assay: Growth inhibition of human NCI-H226 cells assessed as cell growth at 0.01 uM incubated for 48 hrs by sulforhodamine B assay relative to control; conditions: read-out: Activity
[29] = system: A498; assay: Growth inhibition of human A498 cells assessed as cell growth at 1 uM incubated for 48 hrs by sulforhodamine B assay relative to control; conditions: read-out: Activity; procedure, shortened: as §2
[30] = system: K562; assay: Growth inhibition of human K562 cells assessed as cell growth at 1 uM incubated for 48 hrs by sulforhodamine B assay relative to control; conditions: read-out: Activity
[31] = system: SN12C; assay: Growth inhibition of human SN12C cells assessed as cell growth at 0.1 uM incubated for 48 hrs by sulforhodamine B assay relative to control; conditions: read-out: Activity
[32] = system: M14; assay: Growth inhibition of human M14 cells incubated for 48 hrs by sulforhodamine B assay
Procedure, shortened: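 NCI60 panel at the NCI Developmental Therapeutics Program. Only compounds active in the 10 µM screen went to dose-response testing. GI50, the concentration giving 50% of maximal inhibition of proliferation, and TGI, the concentration giving total growth inhibition, were derived from the dose-response curves.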

[33] = system: Hs-578T; assay: Growth inhibition of human Hs-578T cells assessed as cell growth at 0.01 uM incubated for 48 hrs by sulforhodamine B assay relative to control; conditions: read-out: Activity
[34] = system: Malme-3M; assay: Growth inhibition of human Malme-3M cells assessed as cell growth at 0.01 uM incubated for 48 hrs by sulforhodamine B assay relative to control; conditions: read-out: Activity
[35] = system: NCI-H23; assay: Growth inhibition of human NCI-H23 cells assessed as cell growth at 1 uM incubated for 48 hrs by sulforhodamine B assay relative to control; conditions: read-out: Activity
[36] = read-out: LC50 (the source's name)

Cc1ccc(NC(=O)c2sc3nc4c(cc3c2N)C(=O)CCC4)cc1C
growth at 0.1 µM [1]: 90% | growth at 0.1 µM [2]: 90% | GI50 [3]: 0.444 µM | TGI [3]: ≥ 100 µM | CC50 [3]: > 100 µM | growth at 100 µM [4]: 17% | GI50 [5]: 0.334 µM | LC50 [5]: > 100 µM | TGI [5]: ≥ 100 µM | growth at 0.01 µM [6]: 99% | growth at 1 µM [7]: 68% | GI50 [8]: 0.404 µM | CC50 [8]: > 100 µM | growth at 1 µM [9]: 7% | GI50 [10]: 2.29 µM | TGI [10]: > 100 µM | CC50 [10, 36]: > 100 µM | growth at 0.1 µM [11]: 91% | GI50 [12]: 1.51 µM | LC50 [12]: > 100 µM | TGI [12]: > 100 µM | growth at 100 µM [13]: 10% | growth at 0.01 µM [14]: 103% | GI50 [15]: 0.463 µM | LC50 [15]: > 100 µM | TGI [15]: > 100 µM | growth at 0.01 µM [16]: 99% | growth at 0.01 µM [17]: 98% | growth at 0.1 µM [18]: 92% | growth at 100 µM [19]: 35% | GI50 [20]: 0.0239 µM | TGI [20]: > 100 µM | CC50 [20, 36]: > 100 µM | growth at 100 µM [21]: 37% | growth at 0.01 µM [22]: 103% | growth at 100 µM [23]: 9% | growth at 0.01 µM [24]: 97% | growth at 0.1 µM [25]: 92% | growth at 1 µM [26]: 46% | growth at 0.01 µM [27]: 102% | growth at 0.01 µM [28]: 90% | growth at 1 µM [29]: -17% | growth at 1 µM [30]: 17% | growth at 0.1 µM [31]: 96% | GI50 [32]: 0.366 µM | LC50 (concentration killing 50% of cells) [32]: > 100 µM | TGI [32]: > 100 µM | growth at 0.01 µM [33]: 93% | growth at 0.01 µM [34]: 96%

CN1CCc2nc3sc(C(N)=O)c(N)c3c(-c3cccs3)c2C1
growth at 0.1 µM [1]: 102% | growth at 0.1 µM [2]: 114% | GI50 [3]: 2.81 µM | TGI [3]: > 100 µM | CC50 [3]: > 100 µM | growth at 100 µM [4]: 6% | GI50 [5]: 3.77 µM | LC50 [5]: > 100 µM | TGI [5]: > 100 µM | growth at 0.01 µM [6]: 108% | growth at 1 µM [7]: 82% | GI50 [8]: 2.35 µM | TGI [8]: 6.79 µM | CC50 [8]: > 100 µM | growth at 1 µM [9]: 104% | growth at 0.1 µM [11]: 82% | GI50 [12]: 2.91 µM | LC50 [12]: > 100 µM | TGI [12]: 9.59 µM | growth at 100 µM [13]: 7% | growth at 0.01 µM [14]: 99% | GI50 [15]: 2.67 µM | LC50 [15]: > 100 µM | TGI [15]: 6.22 µM | growth at 0.01 µM [16]: 100% | growth at 0.01 µM [17]: 106% | growth at 0.1 µM [18]: 98% | growth at 100 µM [19]: 3% | growth at 100 µM [21]: -1% | growth at 0.01 µM [22]: 93% | growth at 1 µM [35]: 89% | growth at 100 µM [23]: 2% | growth at 0.01 µM [24]: 102% | growth at 0.1 µM [25]: 105% | growth at 0.01 µM [27]: 110% | growth at 0.01 µM [28]: 93% | growth at 1 µM [29]: 96% | growth at 1 µM [30]: 96% | growth at 0.1 µM [31]: 93% | GI50 [32]: 4.19 µM | LC50 (concentration killing 50% of cells) [32]: > 100 µM | TGI [32]: 19.4 µM | growth at 0.01 µM [33]: 95% | growth at 0.01 µM [34]: 104%
